Measurements from PMC10401072 (Cancer discovery, 2023).
One block for each compound: values may come before it.

Assays:
[1] = tested on: KRAS G12D mutant low-grade serous ovarian cancer; experiment: Phase 1 trial tumor response; format: in vivo, human; conditions: after 6 weeks of monotherapy
Outline: (§1)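 Tumor response was assessed by CT imaging every 6 weeks per RECIST v1.1 during oral monotherapy (powder in capsule) on the phase I trial.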

[2] = tested on: EML4-ALK fusion-positive NSCLC; format: in vivo, human; conditions: after 6 weeks monotherapy, 20 mg BIW
[3] = tested on: pERK in MIA PaCa-2 tumors; experiment: Animal PK/PD study: pERK in tumors; format: in vivo, mouse; conditions: single oral dose 30 mg/kg
Outline: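 Female Foxn1nu mice bearing subcutaneous right-flank xenografts (5 × 10^6 cells) grown to about 500 mm3 and randomized by size into groups of three. Each received one 30 mg/kg oral gavage dose in 20% hydroxypropyl-β-cyclodextrin/50 mmol/L citric acid, pH 4. Tumors were taken at 1, 8, 24 and 48 h and lysed in NP-40 buffer. pERK was immunoblotted in 250 μg lysate, normalized to GAPDH and vehicle controls, as POC.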

[4] = tested on: metastatic BRAF V600E colorectal cancer; experiment: Phase 1 trial tumor response; format: in vivo, human; conditions: after 6 weeks monotherapy; new lesions
Outline: as §1

[5] = Phase 1 trial safety; format: in vivo, human; conditions: single patient, monotherapy followed by combination, first dose level
Outline: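 Lead-in monotherapy ran 2 cycles/6 weeks. Matched targeted therapy was then added at labeled doses upon radiographic progression, if no ongoing grade ≥3 toxicity or DLT. The SHP2 inhibitor restarted one dose level below the highest safe monotherapy dose. Intrapatient escalation was allowed after 1 cycle. Adverse events were graded by CTCAE v5.0, and dose changes followed a prescribed algorithm.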

[6] = tested on: pERK in ex vivo CSF1-stimulated peripheral blood monocytes; experiment: Patient pharmacodynamic assessment; design: species or system human; conditions: ALK NSCLC patient; 20 mg; 4 hours after dosing on C1D1
Outline: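 Patient whole blood was shipped refrigerated the same day and processed within a 24 h stability window. Ex vivo stimulation used 9 ng/mL recombinant human M-CSF for 12 min at room temperature, with unstimulated control. Staining with CD45, CD14, ERK1/2 and pERK1/2 (T202/Y204) antibodies ran 30 min in the dark. Flow cytometry excluded doublets and gated CD45+CD14+ monocytes. pERK1/2 MFI was normalized to the unstimulated sample.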

[7] = tested on: GOPC-ROS1 fusion-positive pancreatic adenocarcinoma; experiment: Phase 1 trial tumor response; format: in vivo, human
[8] = Patient pharmacokinetic assessment; format: in vivo, human
Outline: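 Compound was given as powder in capsule. Plasma was sampled before treatment and at set intervals after dosing on cycle 1 days 1 and 18 at the starting monotherapy dose. Drug level was measured by a validated LC-MS/MS assay.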

[9] = cited from earlier work

- plasma level of PF-07284892 ([8]; ALK NSCLC patient, 20 mg orally BIW, 4 hours after C1D1 dose): 41 ng/mL
- plasma level of PF-07284892 ([8]; ALK NSCLC patient, 20 mg orally BIW, pre-dose C1D18, 3 days after prior dose): 29 ng/mL
- plasma level of PF-07284892 ([8]; BRAF V600E CRC patient, 20 mg BIW, C1D1): 56 ng/mL
- plasma level of PF-07284892 ([8]; BRAF V600E CRC patient, 20 mg BIW, C1D18): 35 ng/mL
SMILES: Nc1nccc(Sc2cnc(N3CCC4(CC3)Cc3ccccc3[C@H]4N)nn2)c1Cl [PF-07284892]
- tumor growth in two target lesions [1]: +6%
- change in target lesions on CT [2]: +50%
- response (RECIST 1.1) [2]: progressive disease
- suppression of pERK in tumors [3]: significant suppression
- change in target lesions [4]: +43%
- dose-limiting toxicities (DLTs) [5]: no DLTs
- decrease in pERK levels in peripheral blood monocytes [6]: 80%
- change in two target lesion liver metastases ([7]; after 6 weeks of monotherapy): +26%

SMILES: Cc1nc(N2CCC3(CC2)CO[C@@H](C)[C@H]3N)c(CO)nc1Sc1ccnc(N)c1Cl [RMC-4630]
- monotherapy activity in FIH trials [9]: limited monotherapy activity

SMILES: C[C@H]1CNC(=O)c2cnn3ccc(nc23)N[C@H](C)c2cc(F)ccc2O1 [repotrectinib, reference compound]
- time to progression on previous therapy ([7]; pre-study therapy, patient history): ~ 10 months

SMILES: C[C@@H]1OCC2(CCN(c3cnc(Sc4ccnc(N)c4Cl)c(N)n3)CC2)[C@@H]1N [TNO155]
- monotherapy activity in FIH trials [9]: limited monotherapy activity
